From ChEMBL document CHEMBL1137377, “Evaluation of azasterols as anti-parasitics” (J Med Chem, 2006)

Key:
[1] = test system: Trypanosoma brucei rhodesiense; assay: Antitrypanosomal activity against Trypanosoma brucei rhodesiense trypomastigotes; assay type: functional; conditions: read-out: ED50 (the source's name)
Outline: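 Bloodstream-form STIB900 trypomastigotes grown in HMI-18 + 15% HIFCS at 37 °C, 5% CO2. Seeded at 2 × 10^5/mL onto drug dilutions (top 30 µg/mL) for 72 h. Alamar Blue read 5-6 h later by fluorescence (ex/em 530/585 nm). ED50 by curve fitting.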

[2] = test system: Trypanosoma cruzi; assay: Antitrypanosomal activity against Trypanosoma cruzi trypomastigotes in CD1 mouse macrophage; assay type: functional; conditions: read-out: ED50 (the source's name)
Outline: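 Starch-induced CD1 peritoneal macrophages plated at 4 × 10^5/mL, infected after 24 h with T. cruzi Tulahuan LAC-Z trypomastigotes. 24 h later, drug exposure for 3 days. ED50 by curve fitting.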

[3] = test system: KB; assay: Cytotoxicity against KB cell line; assay type: functional; conditions: Homo sapiens, read-out: TD50 (the source's name)
[4] = test system: Plasmodium falciparum; assay: Antimalarial activity against Plasmodium falciparum 3D7; assay type: functional, organism-based; conditions: read-out: ED50 (the source's name)
Outline: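 Synchronized ring-stage 3D7 culture at 1% parasitemia in RPMI 1640, 5% hematocrit, 37 °C, 5% CO2. Top final drug concentration 30 µg/mL. After 24 h, (3H)-hypoxanthine added (0.2 µCi/well), then 48 h further incubation. Plates freeze/thawed and harvested, and hypoxanthine uptake counted. ED50 by curve fitting.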

[5] = test system: Leishmania donovani; assay: Antileishmanial activity against Leishmania donovani amastigotes in CD1 mouse macrophage; assay type: functional, organism-based; conditions: for EC50: read-out: ED50 (the source's name)
Outline: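 Peritoneal macrophages from starch-induced CD1 mice, kept 24 h in RPMI1640 + 10% HIFCS at 37 °C, 5% CO2. Infected with L. donovani MHOM/ET/67/L82 amastigotes from hamster spleen at 5 parasites:1 macrophage. After 24 h, drug exposure for 5 days, overlay replaced day 3. Top concentration 30 µg/mL, quadruplicate. Slides methanol-fixed, Giemsa-stained, counted microscopically. ED50 by curve fitting.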

EC50 [1]	EC50 [2]	EC50 [4]	EC50 [5]	Compound	CC50 [3]	ED50 [5]
> 77 µM	> 77 µM	> 77 µM	> 77 µM	C[C@H](CNCC(=O)O)[C@H]1CC[C@H]2C3CC=C4C[C@@H](O)CC[C@]4(C)[C@H]3CC[C@]12C (stereo not given in full)	> 770 µM	–
> 54 µM	4.64 µM	–	> 54 µM	CC(=O)O[C@H]1CC[C@@]2(C)C(=CCC3[C@@H]4CC[C@H]([C@H](C)CNC[C@H](NC(=O)OC(C)(C)C)C(=O)O)[C@@]4(C)CC[C@@H]32)C1 (stereo not given in full)	–	–
> 67 µM	56.3 µM	> 67 µM	54.5 µM	C[C@H](CNCCCCCC(=O)O)[C@H]1CC[C@H]2C3CC=C4C[C@@H](O)CC[C@]4(C)[C@H]3CC[C@]12C (stereo not given in full)	> 673 µM	–
0.55 µM	11.2 µM	–	25 µM	COC(=O)[C@@H](N)CCCCNC(=O)[C@@H](C)[C@H]1CC[C@H]2C3CC=C4C[C@@H](O)CC[C@]4(C)[C@H]3CC[C@]12C (stereo not given in full)	42 µM	–
0.431 µM	6.5 µM	> 62 µM	25.8 µM	C[C@H](C(=O)NCCCCCCCC(=O)O)[C@H]1CC[C@H]2C3CC=C4C[C@@H](O)CC[C@]4(C)[C@H]3CC[C@]12C (stereo not given in full)	377 µM	–
> 55 µM	11.2 µM	–	> 55 µM	C[C@H](C(=O)NCC[C@H](NC(=O)OC(C)(C)C)C(=O)O)[C@H]1CC[C@H]2C3CC=C4C[C@@H](O)CC[C@]4(C)[C@H]3CC[C@]12C (stereo not given in full)	1270 µM	–
17.5 µM	26.8 µM	–	> 51 µM	CC(=O)O[C@H]1CC[C@@]2(C)C(=CCC3[C@@H]4CC[C@H]([C@H](C)C(=O)NCC[C@H](NC(=O)OC(C)(C)C)C(=O)O)[C@@]4(C)CC[C@@H]32)C1 (stereo not given in full)	–	–
> 74 µM	> 74 µM	> 74 µM	–	C[C@H](C(=O)NCC(=O)O)[C@H]1CC[C@H]2C3CC=C4C[C@@H](O)CC[C@]4(C)[C@H]3CC[C@]12C (stereo not given in full)	> 743 µM	–
0.098 µM	28.7 µM	2.64 µM	14.8 µM	COC(=O)CCCCCCCNC[C@@H](C)[C@H]1CC[C@H]2C3CC=C4C[C@@H](OC(C)=O)CC[C@]4(C)[C@H]3CC[C@]12C (stereo not given in full)	10 µM	–
55.2 µM	> 62 µM	> 62 µM	> 62 µM	CC(=O)O[C@H]1CC[C@@]2(C)C(=CCC3[C@@H]4CC[C@H]([C@H](C)CNCCCCCC(=O)O)[C@@]4(C)CC[C@@H]32)C1 (stereo not given in full)	433 µM	–
10.4 µM	11.4 µM	> 65 µM	> 65 µM	C[C@H](C(=O)NCCCCCC(=O)O)[C@H]1CC[C@H]2C3CC=C4C[C@@H](O)CC[C@]4(C)[C@H]3CC[C@]12C (stereo not given in full)	303 µM	–
1.8 µM	> 49 µM	–	> 49 µM	C[C@H](C(=O)NCCCC[C@H](NC(=O)OCc1ccccc1)C(=O)O)[C@H]1CC[C@H]2C3CC=C4C[C@@H](O)CC[C@]4(C)[C@H]3CC[C@]12C (stereo not given in full)	276 µM	–
2.68 µM	8.7 µM	–	> 52 µM	CC(=O)O[C@H]1CC[C@@]2(C)C(=CCC3[C@@H]4CC[C@H]([C@H](C)C(=O)NC[C@H](NC(=O)OC(C)(C)C)C(=O)O)[C@@]4(C)CC[C@@H]32)C1 (stereo not given in full)	–	–
17.4 µM	18.5 µM	–	> 48 µM	CC(=O)O[C@H]1CC[C@@]2(C)C(=CCC3[C@@H]4CC[C@H]([C@H](C)CNCCC[C@H](NC(=O)OCc5ccccc5)C(=O)O)[C@@]4(C)CC[C@@H]32)C1 (stereo not given in full)	–	–
0.001 µM	–	–	–	N=C(N)c1ccc(OCCCCCOc2ccc(C(=N)N)cc2)cc1 [PENTAMIDINE]	–	–
> 52 µM	> 52 µM	51 µM	–	C[C@H](CNCCC[C@H](NC(=O)OCc1ccccc1)C(=O)O)[C@H]1CC[C@H]2C3CC=C4C[C@@H](O)CC[C@]4(C)[C@H]3CC[C@]12C (stereo not given in full)	417 µM	–
> 58 µM	> 58 µM	5.76 µM	–	C[C@H](CNC[C@H](NC(=O)OC(C)(C)C)C(=O)O)[C@H]1CC[C@H]2C3CC=C4C[C@@H](O)CC[C@]4(C)[C@H]3CC[C@]12C (stereo not given in full)	86.1 µM	–
> 72 µM	> 72 µM	> 72 µM	–	C[C@H](C(=O)NCCC(=O)O)[C@H]1CC[C@H]2C3CC=C4C[C@@H](O)CC[C@]4(C)[C@H]3CC[C@]12C (stereo not given in full)	615 µM	–

More lines, now with the values behind:

Compound	EC50 [1]	EC50 [2]	EC50 [4]	EC50 [5]	CC50 [3]	ED50 [5]
C[C@H](CNCCCCC(=O)O)[C@H]1CC[C@H]2C3CC=C4C[C@@H](O)CC[C@]4(C)[C@H]3CC[C@]12C (stereo not given in full)	30.1 µM	66.2 µM	> 70 µM	> 70 µM	> 695 µM	–
CC(=O)O[C@H]1CC[C@@]2(C)C(=CCC3[C@@H]4CC[C@H]([C@H](C)C(=O)NCCC[C@H](NC(=O)OCc5ccccc5)C(=O)O)[C@@]4(C)CC[C@@H]32)C1 (stereo not given in full)	1.7 µM	> 47 µM	> 47 µM	> 47 µM	147 µM	–
C[C@H](C(=O)NCCCCC(=O)O)[C@H]1CC[C@H]2C3CC=C4C[C@@H](O)CC[C@]4(C)[C@H]3CC[C@]12C (stereo not given in full)	7.85 µM	32.9 µM	> 67 µM	> 67 µM	561 µM	–
C[C@H](C(=O)NCCC[C@H](NC(=O)OCc1ccccc1)C(=O)O)[C@H]1CC[C@H]2C3CC=C4C[C@@H](O)CC[C@]4(C)[C@H]3CC[C@]12C (stereo not given in full)	1.33 µM	> 50 µM	–	> 50 µM	32 µM	–
CC(=O)O[C@H]1CC[C@@]2(C)C(=CCC3[C@@H]4CC[C@H]([C@H](C)C(=O)NCCCC[C@H](NC(=O)OCc5ccccc5)C(=O)OCc5ccccc5)[C@@]4(C)CC[C@@H]32)C1 (stereo not given in full)	0.01 µM	> 24 µM	3.4 µM	> 40 µM	> 400 µM	–
CC(=O)O[C@H]1CC[C@@]2(C)C(=CCC3[C@@H]4CC[C@H]([C@H](C)CNCC[C@H](NC(=O)OC(C)(C)C)C(=O)O)[C@@]4(C)CC[C@@H]32)C1 (stereo not given in full)	> 52 µM	13.2 µM	–	> 53 µM	–	–
COC(=O)CNC[C@@H](C)[C@H]1CC[C@H]2C3CC=C4C[C@@H](OC(C)=O)CC[C@]4(C)[C@H]3CC[C@]12C (stereo not given in full)	7.85 µM	5.61 µM	> 67.3 µM	–	94.5 µM	–
C[C@H](CNCCCC(=O)O)[C@H]1CC[C@H]2C3CC=C4C[C@@H](O)CC[C@]4(C)[C@H]3CC[C@]12C (stereo not given in full)	14.4 µM	47.3 µM	56.5 µM	> 72 µM	451 µM	–
C[C@H](C(=O)NCCCCCCC(=O)O)[C@H]1CC[C@H]2C3CC=C4C[C@@H](O)CC[C@]4(C)[C@H]3CC[C@]12C (stereo not given in full)	2.32 µM	34.5 µM	> 63 µM	> 63 µM	252 µM	–
pentostam	–	–	–	–	–	> 10 µM
COC(=O)CCCCNC[C@@H](C)[C@H]1CC[C@H]2C3CC=C4C[C@@H](OC(C)=O)CC[C@]4(C)[C@H]3CC[C@]12C (stereo not given in full)	0.032 µM	11.7 µM	8.65 µM	> 62 µM	26.1 µM	–
COC(=O)CCNC[C@@H](C)[C@H]1CC[C@H]2C3CC=C4C[C@@H](OC(C)=O)CC[C@]4(C)[C@H]3CC[C@]12C (stereo not given in full)	0.302 µM	28.9 µM	> 65.3 µM	22.8 µM	17.4 µM	–
C[C@H](C(=O)NC[C@H](NC(=O)OC(C)(C)C)C(=O)O)[C@H]1CC[C@H]2C3CC=C4C[C@@H](O)CC[C@]4(C)[C@H]3CC[C@]12C (stereo not given in full)	34.3 µM	> 56 µM	–	> 56 µM	109 µM	–
C[C@]12CC[C@H](O)C[C@@H]1CC[C@@H]1[C@@H]2CC[C@@]2(C)[C@H]1CC[C@@H]2[C@@](C)(O)C1CCCCN1 (stereo not given in full)	3.3 µM	7.4 µM	–	8.9 µM	11.9 µM	–
COC(=O)CCCCCCNC[C@@H](C)[C@H]1CC[C@H]2C3CC=C4C[C@@H](OC(C)=O)CC[C@]4(C)[C@H]3CC[C@]12C (stereo not given in full)	0.025 µM	53.5 µM	3.49 µM	9.5 µM	11.2 µM	–
CCN(CC)CCCC(C)Nc1ccnc2cc(Cl)ccc12 (stereo not given) [CHLOROQUINE]	–	–	0.003 µM	–	–	–
CC(=O)O[C@H]1CC[C@@]2(C)C(=CCC3[C@@H]4CC[C@H]([C@H](C)CNCCCCCCCC(=O)O)[C@@]4(C)CC[C@@H]32)C1 (stereo not given in full)	9.11 µM	21 µM	> 58 µM	–	59 µM	–
C[C@H](C(=O)NCCC[C@H](N)C(=O)O)[C@H]1CC[C@H]2C3CC=C4C[C@@H](O)CC[C@]4(C)[C@H]3CC[C@]12C (stereo not given in full)	2.38 µM	> 65 µM	–	> 65 µM	651 µM	–
